Reference: ChEMBL document CHEMBL1143122, “Novel analogs of D-e-MAPP and B13. Part 1: synthesis and evaluation as potential anticancer agents” (Bioorg Med Chem, 2008)

Key:
[1] = tested on: OVCAR-5; assay: Antiproliferative activity against human OVCAR5 cells after 48 hrs; assay type: functional; conditions: OVCAR-5, 48 h; for CC50: read-out: Log LC50 (the source's name) (converted); for TGI: read-out: Log TGI (converted)
Outline: (§1)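 NCI 60-cell screen. Cells were grown in RPMI 1640 with 5% FBS and 2 mM L-glutamine, then plated at 5,000–40,000 cells/well according to doubling time and preincubated for 24 h at 37 °C in 5% CO2. Compounds were dissolved in DMSO at 400× the top final concentration and tested at five 10-fold dilutions from 10−4 to 10−8 M for 48 h. Growth was read spectrophotometrically; GI50 is 50% net protein reduction.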

[2] = tested on: Malme-3M; assay: Antiproliferative activity against human MALME3M cells after 48 hrs; assay type: functional; conditions: for TGI: read-out: Log TGI (converted); outline: as §1
[3] = tested on: COLO 205; assay: Antiproliferative activity against human COLO205 cells after 48 hrs; assay type: functional; conditions: COLO 205, 48 h; for CC50: read-out: Log LC50 (the source's name) (converted); for TGI: read-out: Log TGI (converted); outline: as §1
[4] = tested on: Hs-578T; assay: Antiproliferative activity against human HS578T cells after 48 hrs; assay type: functional; conditions: for TGI: read-out: Log TGI (converted); outline: as §1
[5] = Antiproliferative activity against human NCI-ADR-RES cells after 48 hrs; assay type: functional; conditions: for TGI: read-out: Log TGI (converted); outline: as §1
[6] = Antiproliferative activity against human […] cells after 48 hrs; assay type: functional; conditions: for TGI: read-out: Log TGI (converted); outline: as §1
[7] = tested on: ACHN; assay: Antiproliferative activity against human ACHN cells after 48 hrs; assay type: functional; conditions: for CC50: read-out: Log LC50 (the source's name) (converted); for TGI: read-out: Log TGI (converted); outline: as §1
[8] = tested on: MOLT-4; assay: Antiproliferative activity against human MOLT4 cells after 48 hrs; assay type: functional; conditions: MOLT-4, 48 h; for TGI: read-out: Log TGI (converted); outline: as §1
[9] = tested on: OVCAR-4; assay: Antiproliferative activity against human OVCAR4 cells after 48 hrs; assay type: functional; conditions: OVCAR-4, 48 h; for TGI: read-out: Log TGI (converted); outline: as §1
[10] = tested on: SF-268; assay: Antiproliferative activity against human SF268 cells after 48 hrs; assay type: functional; conditions: SF-268, 48 h; for TGI: read-out: Log TGI (converted); outline: as §1
[11] = tested on: IGROV-1; assay: Antiproliferative activity against human IGROV1 cells after 48 hrs; assay type: functional; conditions: IGROV-1, 48 h; for TGI: read-out: Log TGI (converted); outline: as §1
[12] = tested on: NCI-H460; assay: Antiproliferative activity against human NCI-H460 cells after 48 hrs; assay type: functional; conditions: NCI-H460, 48 h; for CC50: read-out: Log LC50 (the source's name) (converted); for TGI: read-out: Log TGI (converted); outline: as §1
[13] = tested on: NCI-H23; assay: Antiproliferative activity against human NCI-H23 cells after 48 hrs; assay type: functional; conditions: NCI-H23, 48 h; for CC50: read-out: Log LC50 (the source's name) (converted); for TGI: read-out: Log TGI (converted); outline: as §1
[14] = tested on: SF-539; assay: Antiproliferative activity against human SF539 cells after 48 hrs; assay type: functional; conditions: SF-539, 48 h; for TGI: read-out: Log TGI (converted); outline: as §1
[15] = tested on: K562; assay: Antiproliferative activity against human K562 cells after 48 hrs; assay type: functional; conditions: K562, 48 h; for TGI: read-out: Log TGI (converted); outline: as §1
[16] = tested on: MDA-MB-231; assay: Antiproliferative activity against human MDA-MB-231 cells after 48 hrs; assay type: functional; conditions: MDA-MB-231, 48 h; for TGI: read-out: Log TGI (converted); outline: as §1
[17] = tested on: SNB-75; assay: Antiproliferative activity against human SNB75 cells after 48 hrs; assay type: functional; conditions: SNB-75, 48 h; for CC50: read-out: Log LC50 (the source's name) (converted); for TGI: read-out: Log TGI (converted); outline: as §1
[18] = tested on: HOP-92; assay: Antiproliferative activity against human HOP92 cells after 48 hrs; assay type: functional; conditions: HOP-92, 48 h; for TGI: read-out: Log TGI (converted); outline: as §1
[19] = tested on: UO-31; assay: Antiproliferative activity against human UO31 cells after 48 hrs; assay type: functional; conditions: UO-31, 48 h; for TGI: read-out: Log TGI (converted)
Outline: (§2)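 NCI 60-cell-line screen. Lines grown in RPMI 1640 with 5% fetal bovine serum and 2 mM L-glutamine, plated at 5,000–40,000 cells/well according to doubling time, left 24 h at 37 °C in 5% CO2. Drug stocks in DMSO at 400-fold the top final concentration. Five 10-fold dilutions, 10−4 to 10−8 M, incubated 48 h. Growth read spectrophotometrically as net protein; GI50 taken as 50% reduction.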

[20] = tested on: 786-0; assay: Antiproliferative activity against human 786-0 cells after 48 hrs; assay type: functional; conditions: 786-0, 48 h; for CC50: read-out: Log LC50 (the source's name) (converted); for TGI: read-out: Log TGI (converted); outline: as §1
[21] = tested on: U-251; assay: Antiproliferative activity against human U251 cells after 48 hrs; assay type: functional; conditions: U-251, 48 h; for TGI: read-out: Log TGI (converted); outline: as §2
[22] = tested on: OVCAR-8; assay: Antiproliferative activity against human OVCAR8 cells after 48 hrs; assay type: functional; conditions: OVCAR-8, 48 h; for TGI: read-out: Log TGI (converted); outline: as §1
[23] = tested on: SK-MEL-5; assay: Antiproliferative activity against human SKMEL5 cells after 48 hrs; assay type: functional; conditions: SK-MEL-5, 48 h; for CC50: read-out: Log LC50 (the source's name) (converted); outline: as §1
[24] = Antiproliferative activity against human HL60(TB) cells after 48 hrs; assay type: functional, HL-60(TB); conditions: HL-60, 48 h; for TGI: read-out: Log TGI (converted)
Outline: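 NCI 60-line panel screen: cells grown in RPMI 1640 with 5% fetal bovine serum and 2 mM L-glutamine, plated at 5,000–40,000 cells/well by doubling time, and preincubated 24 h at 37 °C in 5% CO2. Drugs were solubilised in DMSO at 400-fold the final maximum and tested at five 10-fold dilutions from 10−4 to 10−8 M for 48 h. Net protein was read spectrophotometrically, and the concentration giving 50% reduction was reported as log10 GI50.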

[25] = tested on: BT-549; assay: Antiproliferative activity against human BT549 cells after 48 hrs; assay type: functional; conditions: BT-549, 48 h; for TGI: read-out: Log TGI (converted); outline: as §1
[26] = tested on: SK-MEL-28; assay: Antiproliferative activity against human SKMEL28 cells after 48 hrs; assay type: functional; conditions: SK-MEL-28, 48 h; for TGI: read-out: Log TGI (converted); outline: as §1

CCCCCCCCCCCCCCN[C@@H](C)[C@H](O)c1ccccc1
GI50 [1]: 1.7 µM | CC50 [1]: 5.75 µM | TGI [1]: 3.16 µM | GI50 [2]: 2.04 µM | LC50 [2]: 6.46 µM | TGI [2]: 3.63 µM | GI50 [3]: 1.74 µM | CC50 [3]: 6.17 µM | TGI [3]: 3.31 µM | GI50 [4]: 2.19 µM | LC50 [4]: > 100 µM | TGI [4]: 5.5 µM | GI50 [5]: 1.7 µM | TGI [5]: 3.39 µM | GI50 [6]: 2 µM | TGI [6]: 3.8 µM | GI50 [7]: 1.78 µM | CC50 [7]: 6.03 µM | TGI [7]: 3.31 µM | GI50 [8]: 2.29 µM | TGI [8]: 4.68 µM | GI50 [9]: 2 µM | LC50 [9]: 3.72 µM | TGI [9]: 6.92 µM | GI50 [10]: 1.78 µM | LC50 [10]: 6.61 µM | TGI [10]: 3.39 µM | TGI [11]: 3.55 µM | GI50 [12]: 1.91 µM | CC50 [12]: 6.31 µM | TGI [12]: 3.47 µM | GI50 [13]: 1.82 µM | CC50 [13]: 6.76 µM | TGI [13]: 3.55 µM | GI50 [14]: 1.78 µM | TGI [14]: 3.39 µM | GI50 [15]: 1.66 µM | LC50 [15]: 7.41 µM | TGI [15]: 3.55 µM | GI50 [16]: 1.91 µM | LC50 (50% lethal concentration) [16]: 6.46 µM | TGI [16]: 3.55 µM | GI50 [17]: 1.7 µM | CC50 [17]: 6.61 µM | TGI [17]: 3.39 µM | GI50 [18]: 1.51 µM | TGI [18]: 3.09 µM | GI50 [19]: 1.74 µM | LC50 [19]: 6.61 µM | TGI [19]: 3.39 µM | GI50 [20]: 1.58 µM | CC50 [20]: 5.89 µM | TGI [20]: 3.09 µM | GI50 [21]: 1.82 µM | CC50 ([21]; read-out: Log LC50 (the source's name) (converted)): 5.89 µM | TGI [21]: 3.24 µM | GI50 [22]: 1.91 µM | TGI [22]: 4.07 µM | CC50 [23]: > 100 µM | GI50 [24]: 2 µM | LC50 [24]: 8.13 µM | TGI [24]: 3.98 µM | GI50 [25]: 1.51 µM | LC50 [25]: 5.75 µM | TGI [25]: 2.95 µM | GI50 [26]: 1.91 µM | LC50 [26]: 6.31 µM | TGI [26]: 3.47 µM

CCCCCCCCCCCCCCN[C@@H](CO)Cc1ccccc1
GI50 [1]: 2.4 µM | CC50 [1]: 15.8 µM | TGI [1]: 5.5 µM | GI50 [2]: 2 µM | LC50 [2]: 6.31 µM | TGI [2]: 3.55 µM | GI50 [3]: 1.66 µM | CC50 [3]: 6.03 µM | TGI [3]: 3.16 µM | GI50 [4]: 2.4 µM | LC50 [4]: 11 µM | TGI [4]: 5.01 µM | GI50 [5]: 1.86 µM | LC50 [5]: 6.31 µM | TGI [5]: 3.47 µM | GI50 [6]: 4.68 µM | LC50 [6]: 45.7 µM | TGI [6]: 17 µM | GI50 [7]: 1.7 µM | CC50 [7]: 5.89 µM | TGI [7]: 3.16 µM | GI50 [8]: 2.04 µM | LC50 [8]: 9.33 µM | TGI [8]: 4.37 µM | GI50 [9]: 1.91 µM | LC50 [9]: 6.31 µM | TGI [9]: 3.47 µM | GI50 [10]: 1.78 µM | LC50 [10]: 7.08 µM | TGI [10]: 3.55 µM | GI50 [11]: 1.91 µM | TGI [11]: 3.72 µM | GI50 [12]: 1.82 µM | CC50 [12]: 6.17 µM | TGI [12]: 3.39 µM | GI50 [13]: 2.09 µM | CC50 [13]: 9.77 µM | TGI [13]: 4.47 µM | GI50 [14]: 1.7 µM | LC50 [14]: 6.76 µM | TGI [14]: 3.39 µM | GI50 [15]: 1.82 µM | LC50 [15]: 9.33 µM | TGI [15]: 4.07 µM | GI50 [16]: 2 µM | LC50 (50% lethal concentration) [16]: 6.61 µM | TGI [16]: 3.63 µM | GI50 [17]: 2.19 µM | CC50 [17]: 14.1 µM | TGI [17]: 4.79 µM | GI50 [18]: 1.23 µM | LC50 [18]: 6.46 µM | TGI [18]: 2.82 µM | GI50 [19]: 4.37 µM | LC50 [19]: > 100 µM | TGI [19]: 21.4 µM | GI50 [20]: 1.82 µM | CC50 [20]: 5.89 µM | TGI [20]: 3.24 µM | GI50 [21]: 1.74 µM | TGI [21]: 3.24 µM | GI50 [22]: 1.91 µM | TGI [22]: 3.8 µM | GI50 [23]: 1.78 µM | CC50 [23]: 6.03 µM | TGI ([23]; read-out: Log TGI (converted)): 3.24 µM | GI50 [24]: 1.78 µM | LC50 [24]: 9.33 µM | TGI [24]: 4.07 µM | LC50 [25]: 4.57 µM | TGI [25]: 1.78 µM | GI50 [26]: 1.91 µM | LC50 [26]: 6.31 µM | TGI [26]: 3.47 µM
